Compounds with a hit are over-represented: about 3.5% of the library has one in this group of screens.
MrgX1 antagonist – blocks BAM8-22 activation of human MrgX1 receptor; MRGX1-HEK293 calcium flux, Fluo-4, BAM8-22 antagonism; stronger effect = lower value; B-score at 10 µM; 310,000 tested, 1.3% active; AID 588676;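 active = calcium-response B-score plate-corrected more than 3 library SD below zero, starting fluorescence within 5 deviations, no agonist response on first addition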;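 also: peak minus trough fluorescence over baseline after final BAM8-22 challenge near maximal dose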
MrgX1 agonist – activates human MrgX1 receptor signaling | Q96LB2 | MrgX1-HEK293 cells, Fluo-4 calcium fluorescence, agonist mode; stronger effect = higher value | B-score at 10 µM | 310,000 tested, 0.44% active;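 active = calcium response B-score plate-corrected fluorescence ratio at least 3 library SD, with starting fluorescence B-score inside 5 SD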
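Test system: Stable human MrgX1 HEK293 cell line | Schedule: Overnight plating before 1 h dye loading | Read-out basis: Baseline-normalised fluorescence change ratio, B-scored | Detection: Kinetic calcium dye fluorescence, Fluo-4 NW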
RGS4 block – human RGS4 inhibition; P49798; HEK293 M3R/RGS4 inducible, Fluo-4 calcium flux; stronger effect = higher value; triggered by carbachol at its EC20; B-score at 10 µM; 310,000 tested, 0.45% active;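 active = B-score, a plate-corrected calcium signal, over three deviations above library mean, with baseline fluorescence within five deviations of library mean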;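 also: RGS4 expression induced by doxycycline in cells with stable M3 receptor; B-score is computed from the integrated fluorescence ratio over baseline after carbachol; higher B-score means a larger calcium signal and so more RGS4 inhibition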
Target sequence (P49798 whole entry, looked up): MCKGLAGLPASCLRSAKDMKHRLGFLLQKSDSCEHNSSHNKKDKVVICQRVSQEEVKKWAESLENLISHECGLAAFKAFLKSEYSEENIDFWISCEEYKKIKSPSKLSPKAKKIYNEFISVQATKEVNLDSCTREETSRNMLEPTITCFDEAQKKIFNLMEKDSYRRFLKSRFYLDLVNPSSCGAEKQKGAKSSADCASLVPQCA
MrgX1 allo act – allosterically activates human MrgX1 receptor signaling | MrgX1-HEK293, Fluo-4 calcium flux, FDSS; stronger effect = higher value | B-score at 10 µM | 310,000 tested, 0.63% active | AID 588675;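 active = plate-corrected calcium response at least 3 library SD above typical, normal starting fluorescence, not activating the receptor alone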;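 also: compound read alongside a low EC10 to EC30 dose of BAM8-22 agonist; peak minus trough fluorescence over baseline measured at the second addition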
RGS4 act – RGS4 potentiation or activation. 310,000 tested, 0.92% active. AID 463111. B-score at 10 µM. HEK293 M3R/inducible RGS4, carbachol calcium flux Fluo4; stronger effect = lower value;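 active = B-score of the integrated calcium signal more than 4 SD below the library mean, with starting fluorescence not abnormally high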;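 also: negative B-score means reduced calcium response which marks RGS4 activation or potentiation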
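Material: Inducible-RGS4 HEK293 cells carrying M3 receptor; also added: carbachol at ECmax as muscarinic agonist stimulus; incubation: compound preincubation 20 min at room temperature before agonist; signal: Fluo4-AM (2 µM) calcium-flux fluorescence, kinetic read; measure: integrated calcium ratio converted to B score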
RGS4 block valid – validation of RGS4 inhibitors; shares compounds with RGS4 block; HEK293 M3R/RGS4, carbachol calcium Fluo-4 fluorescence; carbachol added at its EC20; 0 = buffer wells, 100 = carbachol control; calcium response, % at 10 µM; 1,700 tested, 65% active; AID 492999;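 active = duplicate-averaged calcium response above the buffer-only control mean plus 5 SD of those controls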;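 also: integrated fluorescence ratio F max minus min over baseline F0; higher response in RGS4-induced cells means RGS4 inhibition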
RGS4 uninduced – checks RGS4 inhibitor effects in non-induced HEK293 M3R cells. shares compounds with RGS4 block. carbachol calcium Fluo-4; submaximal (EC20) carbachol stimulus; buffer wells 0%, carbachol control wells 100%. activity (percent), % at 10 µM. 1,900 tested, 20% active. AID 493000; call rule not given here;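 also: RGS4 induction absent so cells express M3R without RGS4; higher means more calcium signal and flags a non-specific hit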
RGS4 inh ctr2 – second RGS4 inhibitor counter-screen in uninduced cells lacking carbachol; HEK293 M3R/RGS4 non-induced, Fluo-4 calcium, no carbachol; normalised: buffer wells 0%, carbachol wells 100%; 1,900 tested, 22% active; AID 493001; shares compounds with RGS4 block; calcium response (agonist-mode artifact), % at 10 µM;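 active = duplicate-averaged calcium rise in uninduced cells above buffer wells' mean plus 5 SD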
The depositor's hits bear a star; i = inactive; nt = no result shown.

SMILES	MrgX1 antagonist	MrgX1 agonist	RGS4 block	MrgX1 allo act	RGS4 act	RGS4 block valid	RGS4 uninduced	RGS4 inh ctr2
O=C1NC(c2ccccc2)=C(c2nc3ccccc3s2)C(c2ccccc2)N1 (stereo not given)	i	i	i	i	i	nt	30%*	26%*
COc1ccc(NC(=O)C(=O)NCCN2CCN(C(=O)c3ccco3)CC2)cc1	i	i	i	i	i	nt	nt	nt
Oc1c(Br)cc(Br)cc1C=Nc1ccc2c(c1)OCO2	i	i	i	i	i	i	i	48%*
COc1ccc2[nH]cc(CCn3ccc(O)c(C/C=C/c4ccccc4)c3=O)c2c1	i	i	7.3*	i	i	18%*	i	i
COC(=O)C1(Cc2ccc(O)cc2)OC(=O)C(O)=C1c1ccc(O)cc1 (stereo not given)	i	i	i	i	i	nt	nt	nt
CCC(C(=O)N1CCCC1)n1nc(C)c2c(C)n(-c3ccccc3)nc2c1=O (stereo not given)	i	i	i	i	i	i	i	i
Nn1c(Cc2cccc3ccccc23)nnc1SCCOc1ccc(Br)cc1	i	i	i	i	i	i	i	i
Cc1cccc(NC(=S)NNC(=O)c2csc3c2CCCC3)c1	i	i	6.2*	i	i	20%*	54%*	i
C/C(=N\N=C(/N)SC1CC(=O)N(c2cccc(Cl)c2)C1=O)c1cccs1 (stereo not given)	i	i	i	i	i	nt	i	i
C=CCn1c(NCc2ccc(OC)cc2O)nc2ccccc21	i	i	i	i	i	nt	nt	nt
COc1ccc2cc(-c3[nH]ncc3CN3CCCN(c4ccccc4)CC3)ccc2c1	i	i	5.5*	i	i	20%*	40%*	i
N/C(=N\OC(=O)c1cccnc1)c1ccccc1Cl	i	i	i	i	i	nt	nt	nt
Cc1ccc(Nc2nc(N)c3ccccc3n2)cc1Cl	i	i	7.3*	i	i	9.5%*	i	i
CC(Nc1nc(N2CCNCC2)nc2ccccc12)c1ccccc1 (stereo not given)	i	i	i	i	i	nt	nt	nt
CCOC(=O)[C@@H]1[C@H]2COc3ccccc3[C@@H]2N2C(=O)N(c3ccc(OC)cc3)C(=O)[C@]12C	i	i	i	i	i	i	i	7.5%*
O=C(C1=C(O)C(=O)N(c2ccccc2)C1c1ccc([N+](=O)[O-])cc1)c1cccs1 (stereo not given)	i	i	i	i	i	nt	nt	nt
O=C1Nc2ccccc2/C1=C/c1ccc([N+](=O)[O-])cc1	i	i	8.1*	i	i	i	30%*	i
O=C(Cc1csc(NC(=O)c2ccc(F)cc2)n1)NO	i	i	i	i	i	nt	nt	nt
CCOc1cccc(-c2c(C(=O)N/N=C/c3sccc3C)nnn2-c2nonc2N)c1	i	i	i	i	i	nt	i	i
CC(Nc1nc(-c2cccc(Br)c2)cs1)c1nc2cc(Cl)c(N3CCCCC3)cc2n1CCOCCO (stereo not given)	i	i	8.2*	i	i	10%*	i	i
Cn1c(CCNC(=O)c2ccco2)nc2cc(NC(=O)c3ccccc3)ccc21	i	i	i	i	i	i	i	i
COc1cc(C(C(=O)NC2CCCCC2)N(C(=O)Cc2c[nH]c3ccccc23)c2ccccc2C)cc(OC)c1OC (stereo not given)	i	i	4.9*	i	i	7.5%*	i	i
O=C(O)CSCC(=O)N1CCN(c2nc3cc(Cl)ccc3s2)CC1	i	i	i	i	i	nt	nt	nt
COc1cc(Cl)c(S(=O)(=O)NCCCn2ccnc2)cc1Cl	i	i	i	i	i	nt	nt	nt
